According to ChEMBL document CHEMBL1138753, “Synthesis and biological activity of analogues of the antimicrotubule agent N,beta,beta-trimethyl-L-phenylalanyl-N(1)-[(1S,2E)-3-carboxy-1-isopropylbut-2-enyl]- N(1),3-dimethyl-L-valinamide (HTI-286)” (J Med Chem, 2004):

Legend:
[1] = tested on: Mus musculus; assay: Minimum effective dose was evaluated in lox melanoma human tumor graft model in athymic mice when administered intravenously; conditions: iv, read-out: MED
[2] = tested on: KB; assay: Concentration required to inhibit tumor cell growth in KB-V1 cells; type: functional, cell-based; conditions: Homo sapiens
Outline: (§1)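 Cytotoxicity was measured in paclitaxel-sensitive KB-3-1 cells and in KB-8-5 and KB-V1 cells, which express moderate and high P-glycoprotein respectively. Result is the average IC50 (nM) ± SEM; SEM is omitted where it is below 10% of the average.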

[3] = target: T1, Tubulin beta-1 chain (Homo sapiens, UniProt Q9H4B7); assay: Percent inhibition of tubulin polymerization at 0.3 uM concentration; type: functional
[4] = tested on: LOX IMVI; assay: Inhibitory concentration against Lox melanoma cells; type: functional, cell-based; conditions: Homo sapiens
Outline: (§2)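 Cytotoxicity panel covered tumor lines differing in P-glycoprotein expression. Lox melanoma and KM20 have none; NCI-H1299, HCT-15 and S1 express it. Result is the average IC50 (nM) ± SEM.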

[5] = tested on: NCI-H1299; assay: Inhibitory concentration against NCI-H1299 cells was evaluated; type: functional, cell-based; conditions: Homo sapiens
Outline: as §2

[6] = tested on: KB; assay: Concentration required to inhibit tumor cell growth in KB-8-5 cells; type: functional, cell-based, Homo sapiens; conditions: Homo sapiens, KB
Outline: as §1

[7] = Concentration required to inhibit tumor cell growth in KB-3-1 cells; type: functional, cell-based, Homo sapiens; conditions: Homo sapiens, KB 3-1
Outline: as §1

[8] = target: T1, Tubulin beta-1 chain; assay: Binding affinity towards tubulin
[9] = tested on: HCT-15; assay: Inhibitory concentration against HCT-15 cells was evaluated; type: functional, cell-based; conditions: Homo sapiens
Outline: as §2

[10] = Inhibitory concentration against KM20 cells was evaluated; type: functional, cell-based, Homo sapiens
Outline: as §2

[11] = target: T1, Tubulin beta-1 chain; assay: Binding affinity towards tubulin; d = weak binding
[12] = Inhibitory concentration against S1 cells was evaluated; type: functional, cell-based
Outline: as §2

[13] = tested on: Mus musculus; assay: Minimum tolerated dose was evaluated in lox melanoma human tumor graft model in athymic mice when administered intravenously
[14] = tested on: KB 3-1; assay: Inhibitory concentration against KB-3-1 cells was evaluated; type: functional, cell-based; conditions: Homo sapiens
Outline: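 Cytotoxicity was measured in paclitaxel-sensitive KB-3-1 human carcinoma cells. The value is the average IC50 in nM ± SEM; where no SEM is given, it is under 10% of the average.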

[15] = target: T1, Tubulin beta-1 chain; assay: Binding affinity towards tubulin; e = no evidence for binding

T1 sequence (Q9H4B7 whole entry): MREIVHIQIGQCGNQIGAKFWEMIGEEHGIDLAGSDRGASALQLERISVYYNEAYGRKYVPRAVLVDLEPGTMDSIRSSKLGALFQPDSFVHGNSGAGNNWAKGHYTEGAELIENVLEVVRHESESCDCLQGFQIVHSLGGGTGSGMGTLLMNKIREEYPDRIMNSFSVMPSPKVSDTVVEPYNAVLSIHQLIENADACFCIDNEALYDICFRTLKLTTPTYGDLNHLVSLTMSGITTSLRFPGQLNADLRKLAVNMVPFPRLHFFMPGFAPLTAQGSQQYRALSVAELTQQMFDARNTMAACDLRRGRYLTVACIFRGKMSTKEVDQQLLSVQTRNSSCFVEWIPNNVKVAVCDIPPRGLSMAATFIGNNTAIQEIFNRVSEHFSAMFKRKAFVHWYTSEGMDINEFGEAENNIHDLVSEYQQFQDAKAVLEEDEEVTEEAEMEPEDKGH

Compound: CCOC(=O)/C(C)=C/[C@H](C(C)C)N(C)C(=O)[C@@H](NC(=O)[C@@H](NC)C(C)(C)c1ccccc1)C(C)(C)C
- minimal effective dose [1]: 0.4 mg/kg
- IC50 [2]: 1870 nM
- inhibition [3]: 97%
- IC50 [4]: 13.9 nM
- IC50 [5]: 100 nM
- IC50 [6]: 499 nM
- IC50 [7]: 34 nM
- Kd [8]: 4000 nM
- IC50 [9]: 575 nM

Compound: CN[C@H](C(=O)N[C@H](C(=O)N(C)[C@H](/C=C(\C)C(=O)N1CCOCC1)C(C)C)C(C)(C)C)C(C)(C)c1ccccc1
- minimal effective dose [1]: 3 mg/kg
- IC50 [2]: 1190 nM
- inhibition [3]: 69%
- IC50 [6]: 75 nM
- IC50 [7]: 42 nM

Compound: CN[C@H](C(=O)N[C@H](C(=O)N(C)[C@H](C[C@@H](C)C(=O)O)C(C)C)C(C)(C)C)C(C)(C)c1ccccc1
- IC50 [2]: 1320 nM
- inhibition [3]: 99%
- IC50 [6]: 19.1 nM
- IC50 [7]: 8.5 nM
- Kd [8]: 4000 nM

Compound: CN[C@H](C(=O)N[C@H](C(=O)N[C@H](/C=C(\C)C(=O)O)C(C)C)C(C)(C)C)C(C)(C)c1ccccc1
- IC50 [2]: > 3000 nM
- inhibition [3]: 79%
- IC50 [4]: 23 nM
- IC50 [5]: 54 nM
- IC50 [6]: 130 nM
- IC50 [7]: 43 nM
- IC50 [9]: 204 nM

Compound: CN[C@H](C(=O)N[C@H](C(=O)N(C)[C@H](/C=C(\C)C(=O)O)C(C)C)C(C)(C)SC)C(C)(C)c1ccccc1
- minimal effective dose [1]: 0.5 mg/kg
- IC50 [2]: 303 nM
- inhibition [3]: 76%
- IC50 [4]: 3 nM
- IC50 [10]: 6 nM
- IC50 [5]: 15.8 nM
- IC50 [6]: 7.1 nM
- IC50 [7]: 2.7 nM
- Kd [8]: 700 nM
- IC50 [9]: 18.6 nM

Compound: CC/C(=C\[C@H](C(C)C)N(C)C(=O)[C@@H](NC(=O)[C@@H](NC)C(C)(C)c1ccccc1)C(C)(C)C)C(=O)O
- minimal effective dose [1]: 2 mg/kg
- IC50 [2]: 513 nM
- inhibition [3]: 83%
- IC50 [4]: 6.3 nM
- IC50 [10]: 6.6 nM
- IC50 [5]: 19.3 nM
- IC50 [6]: 14 nM
- IC50 [7]: 5.4 nM
- IC50 [9]: 20.8 nM

Compound: CN[C@@H](C(=O)N[C@H](C(=O)N(C)[C@H](/C=C(\C)C(=O)O)C(C)C)C(C)(C)C)C(C)(C)c1ccccc1 (single isomer, unassigned)
- IC50 [2]: 879 nM
- inhibition [3]: 91%
- IC50 [4]: 37 nM
- IC50 [5]: 79 nM
- IC50 [6]: 39 nM
- IC50 [7]: 28 nM
- IC50 [9]: 58 nM
- Kd [11]: Weak binding

Compound: CNC(=O)/C(C)=C/[C@H](C(C)C)N(C)C(=O)[C@@H](NC(=O)[C@@H](NC)C(C)(C)c1ccccc1)C(C)(C)C
- IC50 [2]: 1590 nM
- inhibition [3]: 78%
- IC50 [5]: 90 nM
- IC50 [12]: 657 nM
- IC50 [6]: 129 nM
- IC50 [7]: 68 nM
- IC50 [9]: 25.5 nM

Compound: C/C(=C\[C@H](C(C)C)N(C)C(=O)[C@@H](NC(=O)[C@@H](N(C)C)C(C)(C)c1ccccc1)C(C)(C)C)C(=O)O
- minimal effective dose [1]: 1 mg/kg
- IC50 [2]: 116 nM
- inhibition [3]: 93%
- IC50 [6]: 3.7 nM
- IC50 [7]: 1.6 nM

Compound: CN[C@H](C(=O)N[C@H](C(=O)N(C)[C@H](/C=C(\C)C(=O)O)C(C)C)C(C)(C)C)C(C)(C)c1ccc(OC)cc1
- minimal effective dose [1]: 0.1 mg/kg
- IC50 [2]: 143 nM
- inhibition [3]: 91%
- IC50 [4]: 1.1 nM
- IC50 [5]: 10 nM
- IC50 [12]: 7.3 nM
- IC50 [6]: 4.1 nM
- MTD [13]: 1.6 mg/kg
- IC50 [7]: 1.4 nM
- Kd [8]: 700 nM
- IC50 [9]: 6.9 nM

Compound: CN[C@H](C(=O)N[C@H](C(=O)N(C)[C@H](/C=C(\C)C(=O)O)C(C)C)C(C)C)C(C)(C)c1ccccc1
- minimal effective dose [1]: 0.7 mg/kg
- IC50 [2]: 288 nM
- inhibition [3]: 78%
- IC50 [6]: 11 nM
- MTD [13]: >3 mg/kg
- IC50 [7]: 5.2 nM

Compound: CN[C@H](C(=O)N[C@H](C(=O)N(C)[C@H](/C=C(\C)C(=O)N1CCN(C)CC1)C(C)C)C(C)(C)C)C(C)(C)c1ccccc1
- minimal effective dose [1]: 3 mg/kg
- IC50 [2]: 2330 nM
- inhibition [3]: 69%
- IC50 [6]: 60 nM
- MTD [13]: 15 mg/kg
- IC50 [7]: 33 nM

Compound: CC(=O)O[C@H]1C(=O)[C@@]2(C)[C@H]([C@H](OC(=O)c3ccccc3)[C@]3(O)C[C@H](OC(=O)[C@H](O)[C@@H](NC(=O)c4ccccc4)c4ccccc4)C(C)=C1C3(C)C)[C@]1(OC(C)=O)CO[C@@H]1C[C@@H]2O [PACLITAXEL]
- IC50 [14]: 3.9 nM
- IC50 [4]: 17.3 nM
- IC50 [10]: 8.9 nM
- IC50 [5]: 37.7 nM
- IC50 [12]: 92 nM
- IC50 [9]: 438 nM

Compound: C/C(=C\[C@H](C(C)C)N(C)C(=O)[C@@H](NC(=O)[C@@H](C)C(C)(C)c1ccccc1)C(C)(C)C)C(=O)O
- Kd [15]: No evidence for binding
- IC50 [2]: > 3000 nM
- inhibition [3]: 94%
- IC50 [4]: 1380 nM
- IC50 [5]: 1070 nM
- IC50 [6]: 639 nM
- IC50 [7]: 561 nM
- IC50 [9]: 1200 nM

Compound: CCCC[C@@H](/C=C(\C)C(=O)O)N(C)C(=O)[C@@H](NC(=O)[C@@H](NC)C(C)(C)c1ccccc1)C(C)(C)C
- IC50 [2]: > 3000 nM
- inhibition [3]: 52%
- IC50 [10]: 53 nM
- IC50 [5]: 268 nM
- IC50 [6]: 78 nM
- IC50 [7]: 36 nM

Compound: C/C(=C\[C@H](C(C)C)N(C)C(=O)[C@@H](NC(=O)[C@@H](N1CCCC1)C(C)(C)c1ccccc1)C(C)(C)C)C(=O)O
- IC50 [2]: > 3000 nM
- inhibition [3]: 83%
- IC50 [6]: 158 nM
- IC50 [7]: 75 nM

Compound: CC[C@H](C(=O)N[C@H](C(=O)N(C)[C@H](/C=C(\C)C(=O)O)C(C)C)C(C)(C)C)C(C)(C)c1ccccc1
- IC50 [2]: 5250 nM
- inhibition [3]: 54%
- IC50 [6]: 1200 nM
- IC50 [7]: 912 nM

Compound: CC[C@@H](C(=O)N[C@H](C(=O)N(C)[C@H](/C=C(\C)C(=O)O)C(C)C)C(C)(C)C)C(C)(C)c1ccccc1
- IC50 [2]: 5250 nM
- inhibition [3]: 54%
- IC50 [6]: 1200 nM
- IC50 [7]: 912 nM

Compound: CN[C@H](C(=O)N[C@H](C(=O)N(C)[C@H](/C=C(\C)C(=O)O)C(C)C)C(C)(C)C)C(C)(C)C1CCCCC1
- minimal effective dose [1]: 1 mg/kg
- IC50 [2]: 155 nM
- inhibition [3]: 93%
- IC50 [6]: 5.7 nM
- IC50 [7]: 3.9 nM
- Kd [8]: 1200 nM

Compound: CN[C@H](C(=O)N[C@H](C(=O)N(C)[C@H](/C=C(\C)C(=O)O)C(C)C)C(C)(C)C)C(C)(C)c1ccccc1 [TALTOBULIN]
- minimal effective dose [1]: 0.2 mg/kg
- IC50 [2]: 77.4 nM
- inhibition [3]: 88%
- IC50 [4]: 1.4 nM
- IC50 [10]: 1.8 nM
- IC50 [5]: 6.8 nM
- IC50 [12]: 3.7 nM
- MTD [13]: 1.6 mg/kg
- Kd [8]: 260 nM
- IC50 [9]: 4.2 nM

Compound: CCC[C@H](NC(=O)[C@@H](NC)C(C)(C)c1ccccc1)C(=O)N(C)[C@H](/C=C(\C)C(=O)O)C(C)C
- IC50 [2]: 575 nM
- inhibition [3]: 51%
- IC50 [6]: 19 nM
- IC50 [7]: 15 nM

Compound: CN[C@H](C(=O)N[C@H](C(=O)N(C)[C@H](/C=C(\C)C(=O)O)C(C)C)C(C)(C)C)C(C)(C)O
- IC50 [2]: > 3000 nM
- inhibition [3]: 40%
- IC50 [6]: 293 nM
- IC50 [7]: 151 nM

Compound: CC[C@H](NC(=O)[C@@H](NC)C(C)(C)c1ccccc1)C(=O)N(C)[C@H](/C=C(\C)C(=O)O)C(C)C
- IC50 [2]: 1060 nM
- inhibition [3]: 73%
- IC50 [6]: 70 nM
- IC50 [7]: 48 nM

Compound: CN[C@H](C(=O)N[C@@H](C(=O)N(C)[C@H](/C=C(\C)C(=O)O)C(C)C)C(C)(C)C)C(C)(C)c1ccccc1
- IC50 [2]: > 3000 nM
- inhibition [3]: 1%
- IC50 [6]: > 3000 nM
- IC50 [7]: > 3000 nM

Compound: C/C(=C\[C@H](C(C)C)N(C)C(=O)[C@@H](NC(=O)[C@@H](N(C)CCO)C(C)(C)c1ccccc1)C(C)(C)C)C(=O)O
- IC50 [2]: > 3000 nM
- inhibition [3]: 72%
- IC50 [6]: 62 nM
- IC50 [7]: 45 nM
- Kd [8]: 1000 nM
